Bioassay records (PubChem BioAssay)
Only some compounds are listed: those with a hit (about 1.3% of all), similar ones and a draw of the others.
DDE Tn6 FP inh: disrupts Tn6 cyclic peptide binding to fibrin D-Dimer-E complex. P02675. Fibrin DD(E) TRITC-Tn6 fluorescence polarization displacement. inhibition, % at 8.3 µM. 370,000 compounds, 0.21% hits. AID 720509;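 active means inhibition above a per-campaign cutoff: mean of compounds within control limits plus 3 SD, cut at about 15% in these data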;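 further: 0% = median of all compound wells on the plate and 100% = blocking peptide control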
TCR-CD3 inh: human TCR-CD3 binding inhibition; TAMRA-labeled TCR probe fluorescence, biochemical; inhibition, % at 9.4 µM; 360,000 compounds, 0.37% hits; in the data active means inhibition above about 19%;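 further: recombinant mutant TCR 2C K166C tagged with TAMRA read by polarization; 0% = receptor in buffer alone and 100% = receptor with positive control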
HTRA1 inh: inhibitors of human serine peptidase HTRA1 | 340,000 compounds, 0.5% hits | Q92743 | inhibition, % at 5.96 µM | recombinant HTRA1, FP-rhodamine activity-based probe, fluorescence polarization; in the data active means inhibition above about 36%;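 further: 0% = enzyme with DMSO and 100% = wells lacking enzyme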
Target sequence (Q92743 whole entry, looked up): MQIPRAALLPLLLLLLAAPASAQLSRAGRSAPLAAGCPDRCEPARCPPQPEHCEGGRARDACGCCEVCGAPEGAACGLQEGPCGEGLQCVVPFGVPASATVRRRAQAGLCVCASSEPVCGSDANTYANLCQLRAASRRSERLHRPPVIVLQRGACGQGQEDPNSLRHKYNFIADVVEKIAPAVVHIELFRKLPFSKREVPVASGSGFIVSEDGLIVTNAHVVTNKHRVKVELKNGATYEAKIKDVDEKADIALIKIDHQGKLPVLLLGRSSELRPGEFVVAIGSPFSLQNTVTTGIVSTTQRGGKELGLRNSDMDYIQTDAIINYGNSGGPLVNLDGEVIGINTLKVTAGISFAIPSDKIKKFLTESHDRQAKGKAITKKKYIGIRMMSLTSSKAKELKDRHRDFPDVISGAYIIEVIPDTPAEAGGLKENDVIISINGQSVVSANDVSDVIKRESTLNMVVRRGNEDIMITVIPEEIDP
mABHD4 FP: inhibits mouse alpha/beta hydrolase domain 4. purified mABHD4, FP-Rh probe fluorescence polarization. inhibition, % at 8.92 µM. 370,000 compounds, 0.54% hits;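 active means inhibition exceeding the mean over every tested compound plus 3 SD, cut at about 30% in these data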;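 further: 0% = plate median of compound wells and 100% = S159A mutant with DMSO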
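Assay system: mABHD4 protein; medium: HEPES pH 7.0, NaCl, Pluronic buffer; dosing: 8.92 µM, single dose; schedule: 45 min + 60 min at 25 °C; signal: FP readout, ex 525 nm / em 598 nm; read-out: normalized percent inhibition of probe labeling; repeats: single replicate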
Tn7 DDE FP: DD(E)-Tn7 binding inhibition, primary FP screen; 370,000 compounds, 0.13% hits; P02675; FP displacement of FITC-Tn7 peptide from fibrin DD(E); 0% = median of compound wells per plate; inhibition, % at 8.3 µM; AID 720508;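 active means inhibition above the mean of compounds falling within the control limits plus 3 SD of them, cut at about 14% in these data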;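 further: 0% = plate median of compound wells and 100% = 10 µM Aha-Tn7 peptide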
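Assay system: human fibrin DD(E) protein / Input: 2 µM fibrin DD(E) / Benchmarks: high control of 10 µM Aha-Tn7 peptide / Measured by: fluorescence polarization of the labelled Tn7 tracer / Medium: Tris buffer with calcium and detergent, pH 7.8 / Timing: 10 min compound pre-incubation, 3 h probe incubation at room temperature / Repeats: one replicate per compound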
mABHD4 conf: ABHD4 (mouse) inhibition, FP confirmation. shares compounds with mABHD4 FP. purified mABHD4, FP-Rh probe fluorescence polarization. inhibition, % at 8.92 µM. 1,800 compounds, 55% hits. AID 720658;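 active means mean inhibition across replicates above the hit cutoff set in the primary screen, cut at about 30% in these data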;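 further: 0% = wild-type ABHD4 with DMSO and 100% = catalytically dead S159A mutant with DMSO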
An asterisk follows results filed as active.

Screening F[B-](F)(F)COc1ccccc1 returned DDE Tn6 FP inh 2, TCR-CD3 inh -1, HTRA1 inh -3, mABHD4 FP 68*, Tn7 DDE FP -3 and mABHD4 conf 36*.
CC1=NN(Cc2ccccc2)C(=O)C1C(c1ccncc1)C(C#N)C#N (stereo unspecified) was read as DDE Tn6 FP inh -4, TCR-CD3 inh 3, HTRA1 inh 1, mABHD4 FP 4 and Tn7 DDE FP 0.
Screening CC1=NN(Cc2ccccc2)C(=O)C1C(c1ccccc1)C(C#N)C#N (stereo unspecified) returned DDE Tn6 FP inh 3, TCR-CD3 inh 6, HTRA1 inh 3, mABHD4 FP 53*, Tn7 DDE FP -4 and mABHD4 conf -10.
Screening CCOC(=O)c1c(/N=C/c2cccc([N+](=O)[O-])c2O)sc(C)c1C returned DDE Tn6 FP inh 3, TCR-CD3 inh 7, HTRA1 inh 25, mABHD4 FP 33*, Tn7 DDE FP -4 and mABHD4 conf 16.
`Cc1cc(C)c(CN2CCN(C(=O)CC[C@H]3O[C@@H](n4ccc(=O)[nH]c4=O)[C@H](O)[C@@H]3O)CC2)c(C)c1` gave DDE Tn6 FP inh 0, TCR-CD3 inh -8, mABHD4 FP 3 and Tn7 DDE FP 2.
`Cc1[nH]n(-c2ccccc2)c(=O)c1C(c1ccccc1C(=O)O)c1c(C)[nH]n(-c2ccccc2)c1=O` gave DDE Tn6 FP inh -2, TCR-CD3 inh 3, HTRA1 inh -4, mABHD4 FP 5 and Tn7 DDE FP -1.
For O=C(Cc1nnc(NC(=O)c2ccccc2)s1)N/N=C/c1ccc(O)cc1 the results were DDE Tn6 FP inh 2, TCR-CD3 inh 8, HTRA1 inh -7, mABHD4 FP -3 and Tn7 DDE FP -4.
For Cn1cc(CN2CCCC(C(=O)c3cccs3)C2)c(-c2cccc(Cl)c2)n1 (stereo unspecified) the results were DDE Tn6 FP inh -1, TCR-CD3 inh -6, HTRA1 inh -12, mABHD4 FP -2 and Tn7 DDE FP 2.
Screening COc1ccccc1NC(=O)c1ccccc1NC(=O)c1ccccn1 returned DDE Tn6 FP inh 1, TCR-CD3 inh -3, HTRA1 inh -22, mABHD4 FP -4 and Tn7 DDE FP -7.
`CCN(CC(=O)Nc1ccc2c(c1)OCCO2)CC(=O)Nc1ccccc1C(F)(F)F` gave DDE Tn6 FP inh 6, TCR-CD3 inh -2, HTRA1 inh 3, mABHD4 FP 32*, Tn7 DDE FP 2 and mABHD4 conf 7.
For CCCCOc1ccc(CSC(=N)N)cc1Cl the results were DDE Tn6 FP inh -2, TCR-CD3 inh -8, HTRA1 inh -2, mABHD4 FP 38*, Tn7 DDE FP 7 and mABHD4 conf 22.
For O=C(c1ccc2c(c1)N(Cc1ccccc1)CCS2)N1CCOCC1 the results were DDE Tn6 FP inh -8, TCR-CD3 inh 3, HTRA1 inh 2, mABHD4 FP -3 and Tn7 DDE FP -4.
`C(=N\Nc1nc2ccccc2s1)/c1ccccn1` gave DDE Tn6 FP inh -1, TCR-CD3 inh -2, mABHD4 FP 37*, Tn7 DDE FP 1 and mABHD4 conf 40*.
For COc1cc(Nc2ccc(C(=O)O)cc2[N+](=O)[O-])cc(OC)c1 the results were DDE Tn6 FP inh 9, TCR-CD3 inh -4, HTRA1 inh -6, mABHD4 FP 36*, Tn7 DDE FP -3 and mABHD4 conf 57*.
Screening O=C(c1ccc(Cl)cc1)C(CN1CCCCC1)c1ccccc1 (stereo unspecified) returned DDE Tn6 FP inh -6, TCR-CD3 inh -7, HTRA1 inh -8, mABHD4 FP 3 and Tn7 DDE FP 1.
For COc1ccccc1Oc1ncnc2c1cnn2-c1ccccc1 the results were DDE Tn6 FP inh 5, TCR-CD3 inh 8, HTRA1 inh -6, mABHD4 FP -6 and Tn7 DDE FP 1.
For CC(=O)C1C(=O)c2c(cccc2[N+](=O)[O-])C1=Nc1cccc(Cl)c1 (stereo unspecified) the results were DDE Tn6 FP inh -5, TCR-CD3 inh 8, HTRA1 inh 14, mABHD4 FP 36*, Tn7 DDE FP -4 and mABHD4 conf 61*.
`CCN(CC)S(=O)(=O)c1ccc(N2CCCC2)c(C(=O)OCC(=O)Nc2cc(C)on2)c1` gave DDE Tn6 FP inh 3, TCR-CD3 inh -13, HTRA1 inh -24, mABHD4 FP 45*, Tn7 DDE FP 1 and mABHD4 conf 61*.
